Here are results for eight molecules from ChEMBL document CHEMBL2424641, “Synthesis and evaluation of novel radioligands for positron emission tomography imaging of the orexin-2 receptor” (J Med Chem, 2013).

Data set [1] concerns the target T1, Orexin receptor type 2 (Rattus norvegicus) (UniProt P56719).
T1 sequence (whole entry): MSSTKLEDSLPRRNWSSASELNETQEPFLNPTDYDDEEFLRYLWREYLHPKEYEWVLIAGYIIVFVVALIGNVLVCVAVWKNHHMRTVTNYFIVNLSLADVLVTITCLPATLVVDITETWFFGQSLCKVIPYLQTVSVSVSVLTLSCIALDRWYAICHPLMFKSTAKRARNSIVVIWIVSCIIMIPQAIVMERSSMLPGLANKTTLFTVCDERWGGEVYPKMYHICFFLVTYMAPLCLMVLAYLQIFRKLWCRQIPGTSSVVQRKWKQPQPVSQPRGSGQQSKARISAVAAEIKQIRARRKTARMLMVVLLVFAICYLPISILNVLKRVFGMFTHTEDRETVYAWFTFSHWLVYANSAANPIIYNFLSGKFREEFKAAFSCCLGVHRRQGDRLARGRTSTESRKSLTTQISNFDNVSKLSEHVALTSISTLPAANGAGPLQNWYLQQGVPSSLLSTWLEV
Put plainly: Binding affinity to OX2 receptor in coronal rat hypothalamus at 2 nM by autoradiography. Conditions: tested as the 11C-labelled form. The gist of the method: (§1)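 Rat brain sections (20 μm) preincubated 20 min at rt in 25 mM HEPES pH 7.4 with 5 mM MgCl2 and 1 mM CaCl2, then incubated 60 min at rt with 11C radioligand; nonspecific binding with 10 μM unlabeled compound. Sections washed three times in cold water, dried, exposed to imaging plate 1 h alongside calibrated radioactive standards.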

The nature of data set [2]: Ratio of flux ratio in pig LLC cells expressing MDR1 to flux ratio on pig LLC-PK1 cells. It is filed as ADME, cell-based, Sus scrofa. Summed up:
(§2)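 LLC-PK1 and LLC-MDR1 monolayers, 5 days post-seeding, preincubated 2 h at 37 °C in HBSS/10 mM HEPES. Compound added apically or basally, 2 h at 37 °C; opposite side assayed by LC-MS. Papp = Q/t/C0/A; FR = Papp(b→a)/Papp(a→b); corrected FR = FR(LLC-MDR1)/FR(LLC-PK1).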

Another data set concerns LLC-PK1. Put plainly: Flux ratio of permeability from apical to basolateral to basolateral to apical side in pig LLC-PK1 cells after 2 hrs. Conditions: llc-pk1, 2 h. It is filed as ADME, cell-based, Sus scrofa. Summed up: as §2
The target of data set [3] is T1, Orexin receptor type 2 (Rattus norvegicus). The data set is described as follows: Binding affinity to OX2 receptor in coronal rat brain neocortex layer 6 at 2.5 nM by autoradiography. Conditions: tested as the 11C-labelled form. Format: tissue-based. The gist of the method:
as §1

Data set [4] is described as follows: Octanol-phosphate buffer partition coefficient, log D of the compound at pH 7.4 by Shake flask method. Format: physicochemical. Summed up: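 [11C]-labelled compound (about 200 000 cpm) in n-octanol and 0.1 M PBS pH 7.4, vortexed 3 min at rt and centrifuged; weighed aliquots of each phase γ-counted, with the organic layer repartitioned until stable. log D = log(cpm/g octanol ÷ cpm/g PBS); triplicate.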

A short description of data set [5]: Flux ratio of permeability from apical to basolateral to basolateral to apical side in pig LLC cells expressing MDR1 after 2 hrs. It is filed as ADME, cell-based, Sus scrofa. Summed up:
as §2

The target of the next data set is T2, Orexin receptor type 2 (Homo sapiens, UniProt O43614).
T2 sequence (O43614 whole entry): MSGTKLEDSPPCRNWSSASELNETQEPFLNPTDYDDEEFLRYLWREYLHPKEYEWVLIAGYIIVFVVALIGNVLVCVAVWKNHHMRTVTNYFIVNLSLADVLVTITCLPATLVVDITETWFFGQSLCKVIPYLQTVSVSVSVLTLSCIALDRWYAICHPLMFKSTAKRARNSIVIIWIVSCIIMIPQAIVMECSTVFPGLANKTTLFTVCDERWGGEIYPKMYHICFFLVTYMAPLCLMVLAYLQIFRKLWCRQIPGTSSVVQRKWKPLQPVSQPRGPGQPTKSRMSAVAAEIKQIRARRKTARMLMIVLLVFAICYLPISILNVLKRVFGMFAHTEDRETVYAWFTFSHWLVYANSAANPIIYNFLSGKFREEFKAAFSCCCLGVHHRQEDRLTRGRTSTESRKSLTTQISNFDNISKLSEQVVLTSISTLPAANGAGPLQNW
Put plainly: Displacement of [125I]-orexin-A from human OX2 receptor expressed in CHO cells after 30 mins by liquid scintillation counting analysis. It is filed as cell-based. Summed up:
(§3)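 CHO membranes expressing human OX1R or OX2R (5 μg protein) incubated 30 min at rt with compound and [125I]-orexin A (2 nM stock) in HEPES buffer pH 7.5 with MgCl2, CaCl2, BSA. Nonspecific binding with 10 μM orexin A. Wells washed with HEPES/525 mM NaCl and DPM counted. % inhibition from test, control and nonspecific counts; mean of three wells.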

Data set [6] deals with T3, Orexin/Hypocretin receptor type 1 (Homo sapiens, UniProt O43613).
T3 sequence (O43613 whole entry): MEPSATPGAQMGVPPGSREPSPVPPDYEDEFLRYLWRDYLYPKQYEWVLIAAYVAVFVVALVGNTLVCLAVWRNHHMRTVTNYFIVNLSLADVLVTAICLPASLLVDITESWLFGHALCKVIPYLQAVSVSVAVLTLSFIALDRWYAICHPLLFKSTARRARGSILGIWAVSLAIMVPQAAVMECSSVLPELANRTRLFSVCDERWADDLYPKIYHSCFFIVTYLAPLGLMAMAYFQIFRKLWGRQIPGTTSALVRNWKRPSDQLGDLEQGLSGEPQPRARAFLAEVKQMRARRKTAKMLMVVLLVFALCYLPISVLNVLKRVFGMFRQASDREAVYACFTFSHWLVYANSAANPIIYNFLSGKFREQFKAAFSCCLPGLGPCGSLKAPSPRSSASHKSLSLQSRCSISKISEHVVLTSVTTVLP
Put plainly: Displacement of [125I]-orexin-A from human OX1 receptor expressed in CHO cells after 30 mins by liquid scintillation counting analysis. Format: cell-based. The gist of the method: as §3
For orientation: In a radioligand displacement assay an active substance lowers the binding of a labelled ligand.

Data set [7] concerns the target T1, Orexin receptor type 2 (Rattus norvegicus). Put plainly: Binding affinity to OX2 receptor in coronal rat neocortex layer 6 at 2 nM by autoradiography. To be noted: tested as the 11C-labelled form. Summed up: as §1
The subject of another data set is Cerebellum. Put plainly: Drug uptake in P-gp-knockout rat cerebellum at 78.7 to 189.8 MBq, iv after 90 mins by PET analysis in presence of 10 mg/kg, po unlabeled compound. Format: ADME, organism-based. Further details: dose 10 mg/kg, route oral. To be noted: in vivo, 1.5 h. The gist of the method:
(§4)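 Male Mdr1a-knockout rats (410−500 g) under 1.5% isoflurane at 37 °C; [11C] tracer 78.7−189.8 MBq by tail vein. 90 min list-mode microPET scan with filtered back-projection; ROIs drawn on MRI template; decay-corrected %ID/mL, n = 3. Blocking: unlabeled compound 10 mg/kg po in 5% DMSO/10% cremophor in 10 mM HCl, given 1 h before tracer.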

Another data set concerns Thalamus. The data set is described as follows: Drug uptake in P-gp-knockout rat thalamus at 78.7 to 189.8 MBq, iv after 90 mins by PET analysis. It is filed as ADME, organism-based. Conditions: in vivo, 1.5 h. The gist of the method:
as §4

Another data set has as its system Hippocampus. The data set is described as follows: Drug uptake in P-gp-knockout rat hippocampus at 78.7 to 189.8 MBq, iv after 90 mins by PET analysis. To be noted: in vivo, 1.5 h. Format: ADME, organism-based. The gist of the method:
as §4

The nature of data set [8]: Drug uptake in P-gp-knockout rat neocortex at 78.7 to 189.8 MBq, iv after 90 mins by PET analysis. Format: ADME, organism-based. To be noted: in vivo, 1.5 h. Summed up: as §4
Data set [9] has as its target T1, Orexin receptor type 2 (Rattus norvegicus). The data set is described as follows: Binding affinity to OX2 receptor in rat brain neocortex layer 6 at 3.6 nM by autoradiography in presence of EMPA. It is filed as tissue-based. To be noted: tested as the 11C-labelled form.
For data set [10] the target is unchanged. The data set is described as follows: Binding affinity to OX2 receptor in coronal rat hypothalamus at 2.5 nM by autoradiography. To be noted: tested as the 11C-labelled form. Summed up:
as §1

Data set [11] concerns the target Melatonin receptor type 1A (Homo sapiens) (UniProt P48039). The data set is described as follows: Antagonist activity at melatonin MT1A receptor (unknown origin) expressed in HEK 293 cells coexpressing Gqi5 chimeric G-protein after 1 hr by fluorescence-based analysis. Format: cell-based. The gist of the method: (§5)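 HEK293 cells stably expressing target GPCR with Gqi5 chimeric G-protein, seeded on collagen I plates and cultured overnight; calcium dye loaded 1 h at 37 °C. Compound at final 3, 10, 30 μM preincubated 1 h at rt, then reference agonist added at EC20 or EC80; Ca2+ fluorescence read in real time.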

In data set [12] the target is Cannabinoid receptor 1 (Homo sapiens) (UniProt P21554). The data set is described as follows: Antagonist activity at cannabinoid CB1 receptor (unknown origin) expressed in HEK 293 cells coexpressing Gqi5 chimeric G-protein after 1 hr by fluorescence-based analysis. It is filed as cell-based. The gist of the method:
as §5

Data set [13] concerns the target T1, Orexin receptor type 2 (Rattus norvegicus). The data set is described as follows: Binding affinity to OX2 receptor in rat brain neocortex layer 6 at 3.6 nM by autoradiography in presence of suvorexant. Format: tissue-based. Conditions: tested as the 11C-labelled form.
[14] abbreviates: HEK293, tested as the 11C-labelled form.

Activity calls are given as the source filed them. No cut-off for these calls is given here.

Cannabinoid receptor 1 (Homo sapiens), sequence (P21554 whole entry): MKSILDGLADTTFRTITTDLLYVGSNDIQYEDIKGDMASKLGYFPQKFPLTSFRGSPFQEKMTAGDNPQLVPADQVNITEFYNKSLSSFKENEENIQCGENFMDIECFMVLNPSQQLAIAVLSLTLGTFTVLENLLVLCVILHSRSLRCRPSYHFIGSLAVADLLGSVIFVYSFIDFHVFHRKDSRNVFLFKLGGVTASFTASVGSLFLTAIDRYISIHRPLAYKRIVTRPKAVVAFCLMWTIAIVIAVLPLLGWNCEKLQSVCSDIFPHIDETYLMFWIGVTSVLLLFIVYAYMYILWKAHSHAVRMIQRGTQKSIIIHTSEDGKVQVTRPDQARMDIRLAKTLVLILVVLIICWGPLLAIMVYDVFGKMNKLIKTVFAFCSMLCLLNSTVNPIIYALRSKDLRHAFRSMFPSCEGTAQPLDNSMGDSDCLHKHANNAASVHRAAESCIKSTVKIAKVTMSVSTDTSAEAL
Melatonin receptor type 1A (Homo sapiens), sequence (P48039 whole entry): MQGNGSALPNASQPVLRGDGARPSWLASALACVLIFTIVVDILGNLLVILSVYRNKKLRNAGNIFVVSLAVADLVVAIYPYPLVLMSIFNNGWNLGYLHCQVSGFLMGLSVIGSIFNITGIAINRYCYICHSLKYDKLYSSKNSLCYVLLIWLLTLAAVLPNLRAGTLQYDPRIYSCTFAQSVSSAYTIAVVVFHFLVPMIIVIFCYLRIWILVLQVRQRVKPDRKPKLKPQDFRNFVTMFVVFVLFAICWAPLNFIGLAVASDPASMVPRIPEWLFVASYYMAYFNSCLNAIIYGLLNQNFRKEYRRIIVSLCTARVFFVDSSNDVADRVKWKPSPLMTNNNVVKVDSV

By logD is commonly meant lipophilicity at a set pH, counting ionised and neutral species. In general, Ki refers to the equilibrium dissociation constant of an inhibitor or competing ligand from its target. Read a low Ki as tighter binding. With `COc1cc(NC(=O)[C@@H]2C[C@@]2(COc2cnc(C)nc2C)c2cccc(F)c2)ncc1F`, the result in data set [1], in data set [3] and in [7] was Active. Moreover, the Ratio is reported as 2.06 in data set [2], 1.19 in the data set on LLC-PK1 and 2.45 in data set [5]. In data set [4], this molecule yielded a logD of 2.93. The Ki was 2 nM on Orexin receptor type 2 and 3 nM in data set [6].
Regarding `Cc1ncc(OC[C@@]2(c3cccc(F)c3)C[C@H]2C(=O)Nc2cc(O[11CH3])c(F)cn2)c(C)n1`, the Drug uptake entry is recorded as “Not Active” in the data set on Cerebellum, “Active” in the data set with Thalamus, “Active” in the data set on Hippocampus and “Active” in data set [8]. Also, in [4], the logD is 2.93.
As to `Cc1ncc(OC[C@@]2(c3cccc(F)c3)C[C@H]2C(=O)Nc2ccc(F)c(O[11CH3])n2)c(C)n1`, the logD in data set [4] was 3.6.
For `COc1ccc([C@]2(COc3cnc(C)nc3C)C[C@H]2C(=O)Nc2ccc(F)cn2)cc1F`, the Ratio in data set [2] came out at 1.55; in the data set on LLC-PK1, 0.8; in data set [5], 1.24. Further, the logD in [4] turned out to be 3.32. Also, the Ki came to 7 nM on Orexin receptor type 2 and 30 nM in data set [6].
On to `COCc1nc(C)ncc1OC[C@@]1(c2ccccc2)C[C@H]1C(=O)Nc1ccc(F)cn1`, for which the Ratio in [2] is reported as 2.03; with LLC-PK1 it was 0.97; in [5] it was 1.97. Further, the Ki worked out at 1 nM on Orexin receptor type 2 and 9 nM in data set [6].
In the case of `COc1nc(NC(=O)[C@@H]2C[C@@]2(COc2cnc(C)nc2C)c2cccc(F)c2)ccc1F`, the results for the Ratio (in [2]; in the data set with LLC-PK1; in data set [5]) were 1.21, 0.81 and 0.98, respectively. The molecule further showed a logD in data set [4] of 3.6. Also, the Ki at Orexin receptor type 2 was 2 nM; in [6], 12 nM.
Take `Cc1ncc(OC[C@@]2(c3cccc(F)c3)C[C@H]2C(=O)Nc2ccc(C#N)cn2)c(C)n1`: the Ratio in [2] is 1.76; with LLC-PK1 it was 1.09; in data set [5] it was 1.92. Also, the figures for the Ki (at Orexin receptor type 2; in data set [6]) were 5 nM and 32 nM, respectively.
In the case of `COCc1nc(C)ncc1OC[C@@]1(c2cccc(F)c2)C[C@H]1C(=O)Nc1ccc(F)cn1`, the Drug uptake result (in the data set with Cerebellum; in the data set with Thalamus; in the data set on Hippocampus; in data set [8]) was “Active” each time. Further, the result in [9] and in data set [13] was inactive. Moreover, the outcome in data set [10], in data set [11] (HEK293), in data set [11] (setting [14]), in data set [12] (HEK293), in data set [12] (setting [14]) and in data set [3] was Active. For the same molecule, the result in data set [7] was Active. Also, the Ratio in [2] is given as 3.11; in the data set on LLC-PK1 it was 0.84; in data set [5], 2.61. In [4], this molecule gave a logD of 2.97. Besides, the inhibition constant Ki (at Orexin receptor type 2; in data set [6]) was 1 nM throughout.
